From ChEMBL document CHEMBL1828580, “Tertiary amides with a five-membered heteroaromatic ring as new probes for the translocator protein” (Eur J Med Chem, 2011)
Activity calls are given as the source filed them. The rule behind the calls is not given here.

What was measured:
[1] = biological target: Translocator protein (Rattus norvegicus, UniProt P16257); test: Displacement of [3H]PK11195 from TSPO receptor in rat kidney membranes; format: cell membranes, Membrane
[2] = organism: Rattus norvegicus; test: Displacement of [3H]Ro15-1788 from CBR in rat cerebral cortex at 10 uM; format: tissue-based
Outline: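 Rat cerebral cortex membranes were washed free of endogenous GABA, then incubated with 0.4 nM [3H]Ro15-1788 for 90 min at 0 °C in 50 mM Tris-citrate pH 7.4. Compound was present at 10 μM and the result given as % inhibition of binding.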

[3] = Antiproliferative activity against human U87MG cells assessed as cell viability at 1000 times Ki after 24 hrs by MTS assay relative to untreated control; format: functional, U-87MG ATCC
Outline: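 U87MG cells grown in RPMI with 10% FBS, glutamine, antibiotics and non-essential amino acids at 37 °C. […] MTS colorimetric read-out, expressed as % of DMSO-treated control (100%). Triplicate wells, 3 experiments, mean ± SEM.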

[4] = system: U-87 MG; test: Induction of mitochondrial membrane depolarization in human U87MG cells assessed as increase in JC-1 monomer formation at 30 times Ki after 12 to 48 hrs by flow cytometric analysis; format: functional, cell-based; settings: U-87MG ATCC
Outline: (§1)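 U87MG cells were exposed to compound at 30 times Ki, or to DMSO control, for 12, 24 or 48 h, with CCCP as positive control in each experiment. Collected cells were stained with JC-1 for 30 min at room temperature in the dark, then analysed by flow cytometry: aggregates in FL2, monomers in FL1, gated on forward/side scatter. Read-out was % of cells in the lower-right (depolarized) quadrant; three independent experiments.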

[5] = system: U-87 MG; test: Induction of mitochondrial membrane depolarization in human U87MG cells assessed as change in membrane potential at 30 times Ki after 48 hrs by flow cytometric analysis; format: functional, U-87MG ATCC; outline: as §1
[6] = system: U-87MG ATCC; test: Antiproliferative activity against human U87MG cells assessed as reduction in cell viability at 30 times Ki after 24 hrs by trypan blue exclusion assay
[7] = system: U-87MG ATCC; test: Antiproliferative activity against human U87MG cells assessed as reduction in cell viability at 30 times Ki after 48 hrs by trypan blue exclusion assay
[8] = system: U-87MG ATCC; test: Antiproliferative activity against human U87MG cells assessed as reduction in cell viability at 30 times Ki after 72 hrs by trypan blue exclusion assay
[9] = system: U-87MG ATCC; test: Antiproliferative activity against human U87MG cells assessed as reduction in cell viability at 150 times Ki after 24 hrs by trypan blue exclusion assay

Sequence of Translocator protein (P16257 whole entry, looked up): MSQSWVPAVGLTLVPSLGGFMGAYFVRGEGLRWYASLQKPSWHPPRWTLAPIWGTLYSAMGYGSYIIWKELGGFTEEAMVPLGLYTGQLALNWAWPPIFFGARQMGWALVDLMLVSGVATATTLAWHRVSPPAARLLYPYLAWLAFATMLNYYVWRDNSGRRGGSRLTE

Compound | Ki [1] [nM] | other results
CCCCCN(CCCCC)C(=O)c1cc(-c2ccccc2)no1 | 379 | 
CCCCN(C)C(=O)c1nc(-c2ccccc2)no1 | > 10000 | 
CCN(Cc1ccccc1)C(=O)c1coc(-c2ccccc2)n1 | 5490 | 
CCCCN(CCCC)C(=O)Cc1nc(-c2ccc(Cl)cc2)no1 | 267 | 
CCCCCN(CCCCC)C(=O)Cc1nc(-c2ccc(Cl)cc2)no1 | 152 | 
CCCCN(CCCC)C(=O)c1cc(-c2ccccc2)no1 | 651 | 
CCCCCCN(CCCCCC)C(=O)c1cc(-c2ccc(C)cc2)no1 | 2700 | 
CCCN(CCC)C(=O)Cc1nc(-c2ccc(Cl)cc2)no1 | 3400 | 
CCCCCN(CCCCC)C(=O)c1nc(-c2ccccc2)no1 | 914 | 
CCCCN(CCCC)C(=O)Cc1nc(-c2ccccc2)no1 | 489 | 
CCCCCCN(CCCCCC)C(=O)Cc1coc(-c2ccccc2)n1 | 151 | inhibition [2]: < 25%
CCCCN(CCCC)C(=O)C(=O)c1c(-c2ccc(Cl)cc2)[nH]c2ccc(Cl)cc12 |  | Activity [3]: 76%
CCCCCCN(CCCCCC)C(=O)c1coc(-c2ccccc2)n1 | 4600 | 
CCCCCN(CCCCC)C(=O)c1cc(-c2ccccc2)on1 | 382 | 
CCCN(CCC)C(=O)Cc1coc(-c2ccc(Cl)cc2)n1 | 942 | 
CCN(CC)C(=O)c1nc(-c2ccccc2)no1 | > 10000 | 

Compound | Ki [1] [nM] | other results
CCCCCN(CCCCC)C(=O)c1coc(-c2ccccc2)n1 | 613 | 
CCCCN(CCCC)C(=O)Cc1coc(-c2ccc(Cl)cc2)n1 | 177 | 
CCCCCN(CCCCC)C(=O)Cc1cc(-c2ccccc2)on1 | 51 | Activity [3]: 24.8%
CCCCCN(CCCCC)C(=O)Cc1coc(-c2ccc(C)cc2)n1 | 68 | Activity [3]: 5.3%
CCCN(CCC)C(=O)c1cc(-c2ccc(Cl)cc2)on1 | > 10000 | 
CCCN(CCC)C(=O)c1cc(-c2ccccc2)no1 | > 10000 | 
CCCN(CCC)C(=O)Cc1nc(-c2ccccc2)no1 | 4340 | 
CCCCCCN(CCCCCC)C(=O)Cc1nc(-c2ccc(Cl)cc2)no1 | 3200 | 
CCN(CC)C(=O)c1coc(-c2ccccc2)n1 | > 10000 | 
CCN(Cc1ccccc1)C(=O)c1nc(-c2ccccc2)no1 | 4870 | 
CCCCN(CCCC)C(=O)Cc1coc(-c2ccccc2)n1 | 346 | inhibition [2]: < 25%
CCCCN(CCCC)C(=O)Cc1coc(-c2ccc(C)cc2)n1 | 487 | 
CCCCN(CCCC)C(=O)Cc1coc(-c2ccc(F)cc2)n1 | 88 | 
CCCN(CCC)C(=O)Cc1coc(-c2ccccc2)n1 | 1700 | inhibition [2]: < 25%
CCCCN(CCCC)C(=O)c1nc(-c2ccccc2)no1 | 772 | 

More lines, main results first:

Ki [1] [nM] | Compound | other results
7000 | CCCCCCN(CCCCCC)C(=O)c1cc(-c2ccccc2)no1 | 
620 | CCCCN(CCCC)C(=O)c1cc(-c2ccccc2)on1 | 
> 10000 | CCCCCCN(CCCCCC)C(=O)c1cc(-c2ccc(Cl)cc2)on1 | 
32 | CCCCCN(CCCCC)C(=O)Cc1coc(-c2ccccc2)n1 | inhibition [2]: < 25%; Activity [3]: 9.3%; Activity [4]: Active; Activity [5]: 24%; Activity [6]: Active; Activity [7]: Active; Activity [8]: Active; Activity [9]: Active
3460 | CCCCN(CCCC)C(=O)c1coc(-c2ccccc2)n1 | 
45 | CCCCCN(CCCCC)C(=O)Cc1coc(-c2ccc(Cl)cc2)n1 | Activity [3]: 72.6%
1630 | CCCN(CCC)C(=O)Cc1coc(-c2ccc(F)cc2)n1 | 
133 | CCCCCN(CCCCC)C(=O)Cc1nc(-c2ccccc2)no1 | 
704 | CCCCCCN(CCCCCC)C(=O)Cc1coc(-c2ccc(Cl)cc2)n1 | 
> 10000 | CCCCN(C)C(=O)c1coc(-c2ccccc2)n1 | 
257 | CCCCCN(CCCCC)C(=O)Cc1cc(-c2ccccc2)no1 | 
4190 | CCCCCCN(CCCCCC)C(=O)c1nc(-c2ccccc2)no1 | 
2200 | CCCN(CCC)C(=O)Cc1coc(-c2ccc(C)cc2)n1 | 
1100 | CCCCCCN(CCCCCC)C(=O)Cc1nc(-c2ccccc2)no1 | 
5800 | CCCCCCN(CCCCCC)C(=O)c1cc(-c2ccccc2)on1 | 
157 | CCCCCCN(CCCCCC)C(=O)Cc1coc(-c2ccc(F)cc2)n1 | 
877 | CCCCCCN(CCCCCC)C(=O)Cc1coc(-c2ccc(C)cc2)n1 | 
> 10000 | CCCN(CCC)C(=O)c1coc(-c2ccccc2)n1 | 
11 | CCCCCN(CCCCC)C(=O)Cc1coc(-c2ccc(F)cc2)n1 | Activity [3]: 98%
> 10000 | CCCN(CCC)C(=O)c1nc(-c2ccccc2)no1 | 
> 10000 | CCCN(CCC)C(=O)c1cc(-c2ccccc2)on1 | 
